Columns and labels:
[1] = biological target: T1, Broad substrate specificity ATP-binding cassette transporter ABCG2 (Homo sapiens, UniProt Q9UNQ0); assay: Inhibition of recombinant human GFP-fused ABCG2 expressed in MDCK2 cells assessed as reduction in Hoechst 33342 efflux preincubated for 30 mins followed by Hoechst 33342 addition measured immediately at 60 sec time interval for 120 mins by fluorescence assay; type: cell-based
T1 sequence (Q9UNQ0 whole entry): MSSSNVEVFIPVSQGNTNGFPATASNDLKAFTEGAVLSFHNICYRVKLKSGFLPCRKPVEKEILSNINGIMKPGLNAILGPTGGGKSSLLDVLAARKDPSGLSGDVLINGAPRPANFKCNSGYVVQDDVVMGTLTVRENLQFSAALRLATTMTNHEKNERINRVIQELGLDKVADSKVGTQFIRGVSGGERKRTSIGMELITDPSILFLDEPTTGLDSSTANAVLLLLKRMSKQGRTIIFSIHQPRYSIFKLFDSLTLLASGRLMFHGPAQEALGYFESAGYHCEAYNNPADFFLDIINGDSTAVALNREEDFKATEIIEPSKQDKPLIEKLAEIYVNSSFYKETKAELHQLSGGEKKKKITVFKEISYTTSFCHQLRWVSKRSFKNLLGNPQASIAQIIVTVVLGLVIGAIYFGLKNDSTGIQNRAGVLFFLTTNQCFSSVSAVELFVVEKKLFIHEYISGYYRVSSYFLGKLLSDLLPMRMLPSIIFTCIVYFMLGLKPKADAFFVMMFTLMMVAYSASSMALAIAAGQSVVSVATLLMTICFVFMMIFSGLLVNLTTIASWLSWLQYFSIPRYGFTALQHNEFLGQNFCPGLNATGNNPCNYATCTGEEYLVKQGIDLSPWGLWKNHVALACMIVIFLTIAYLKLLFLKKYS
In short: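 Hoechst 33342 accumulation assay: the dye is an ABCG2 substrate whose fluorescence rises when bound to DNA or embedded in membrane. Intracellular accumulation serves as the read-out of transporter inhibition.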

ABCG2 [2] = biological target: T2, ABCG2 (Homo sapiens, UniProt Q9UNQ0); assay: Inhibition of recombinant human GFP-fused ABCG2 expressed in MDCK2 cells assessed as reduction in Hoechst 33342 efflux at […] preincubated for 30 mins followed by Hoechst 33342 addition measured immediately at 60 sec time interval for 120 mins by fluorescence assay relative to Ko143; type: cell-based; details: MDCK2 cells expressing recombinant GFP-fused human ABCG2, probe Hoechst 33342, read-out: Imax
T2 sequence (Q9UNQ0 whole entry): T1 sequence (Q9UNQ0 whole entry)

[3] = Cytotoxicity against ABCG2 over-expressing MDCK2 cells assessed as cell growth inhibition after 72 hrs by MTT assay; type: ADME, cell-based, Canis lupus familiaris, MDCK-II; details: dog
[4] = Cytotoxicity against MDCK2 cells assessed as cell growth inhibition after 72 hrs by MTT assay; type: cell-based, Canis lupus familiaris, MDCK-II; details: dog
[5] = Therapeutic index, ratio of GI50 for ABCG2 over-expressing MDCK2 cells to IC50 for recombinant human GFP-fused ABCG2 expressed in MDCK2 cells; type: cell-based
[6] = biological target: T1, Broad substrate specificity ATP-binding cassette transporter ABCG2; assay: Activation of ABCG2 (unknown origin) ATPase activity expressed in baculovirus infected high five cell membranes by ascorbic acid/ammonia molybdate reaction-based colorimetric analysis
In short: (§1)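 Colorimetric ATPase assay of ABCG2 membranes; activity expressed relative to control. Where data were biphasic, a combined increasing plus decreasing logistic equation with the Hill coefficient fixed at one was fitted, giving an activating and an inactivating K.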

ABCG2 [7] = biological target: T2, ABCG2; assay: Activation of ABCG2 (unknown origin) ATPase activity expressed in baculovirus infected high five cell membranes assessed as protein Vmax by ascorbic acid/ammonia molybdate reaction-based colorimetric analysis relative to basal control; details: read-out: Vmax; in short: as §1
[8] = biological target: ATP-dependent translocase ABCB1 (Homo sapiens, UniProt P08183); assay: Inhibition of ABCB1 in human A2780adr cells assessed as reduction in calcein AM levels preincubated for 30 mins followed by calcein AM addition measured immediately at 60 sec time interval for 60 mins by fluorescence assay; type: cell-based
In short: (§2)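 Calcein AM assay in A2780adr cells (ABCB1 overexpressing) and H69AR cells (ABCC1 overexpressing). Compounds were screened at 10 µM, with inhibition relative to cyclosporine A as the total-inhibition control.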

ABCB1 = ABCB1 (Homo sapiens, UniProt P08183); assay: Inhibition of ABCB1 in human A2780adr cells assessed as reduction in calcein AM levels at 10 uM preincubated for 30 mins followed by calcein AM addition measured immediately at 60 sec time interval for 60 mins by fluorescence assay relative to Cyclosporine A; type: cell-based; details: probe calcein AM; in short: as §2
MDCK-II = assay: Cytotoxicity against ABCG2 over-expressing MDCK2 cells assessed as effect on cell proliferation at low concentration after 72 hrs in absence of DMSO and presence of 1% methanol by MTT assay; type: ADME, cell-based, Canis lupus familiaris; details: dog
In short: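 Modified MTT viability assay in ABCG2-overexpressing MDCK II cells, run without DMSO and with a constant 1% methanol.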

Chain of ABCB1 (P08183 whole entry): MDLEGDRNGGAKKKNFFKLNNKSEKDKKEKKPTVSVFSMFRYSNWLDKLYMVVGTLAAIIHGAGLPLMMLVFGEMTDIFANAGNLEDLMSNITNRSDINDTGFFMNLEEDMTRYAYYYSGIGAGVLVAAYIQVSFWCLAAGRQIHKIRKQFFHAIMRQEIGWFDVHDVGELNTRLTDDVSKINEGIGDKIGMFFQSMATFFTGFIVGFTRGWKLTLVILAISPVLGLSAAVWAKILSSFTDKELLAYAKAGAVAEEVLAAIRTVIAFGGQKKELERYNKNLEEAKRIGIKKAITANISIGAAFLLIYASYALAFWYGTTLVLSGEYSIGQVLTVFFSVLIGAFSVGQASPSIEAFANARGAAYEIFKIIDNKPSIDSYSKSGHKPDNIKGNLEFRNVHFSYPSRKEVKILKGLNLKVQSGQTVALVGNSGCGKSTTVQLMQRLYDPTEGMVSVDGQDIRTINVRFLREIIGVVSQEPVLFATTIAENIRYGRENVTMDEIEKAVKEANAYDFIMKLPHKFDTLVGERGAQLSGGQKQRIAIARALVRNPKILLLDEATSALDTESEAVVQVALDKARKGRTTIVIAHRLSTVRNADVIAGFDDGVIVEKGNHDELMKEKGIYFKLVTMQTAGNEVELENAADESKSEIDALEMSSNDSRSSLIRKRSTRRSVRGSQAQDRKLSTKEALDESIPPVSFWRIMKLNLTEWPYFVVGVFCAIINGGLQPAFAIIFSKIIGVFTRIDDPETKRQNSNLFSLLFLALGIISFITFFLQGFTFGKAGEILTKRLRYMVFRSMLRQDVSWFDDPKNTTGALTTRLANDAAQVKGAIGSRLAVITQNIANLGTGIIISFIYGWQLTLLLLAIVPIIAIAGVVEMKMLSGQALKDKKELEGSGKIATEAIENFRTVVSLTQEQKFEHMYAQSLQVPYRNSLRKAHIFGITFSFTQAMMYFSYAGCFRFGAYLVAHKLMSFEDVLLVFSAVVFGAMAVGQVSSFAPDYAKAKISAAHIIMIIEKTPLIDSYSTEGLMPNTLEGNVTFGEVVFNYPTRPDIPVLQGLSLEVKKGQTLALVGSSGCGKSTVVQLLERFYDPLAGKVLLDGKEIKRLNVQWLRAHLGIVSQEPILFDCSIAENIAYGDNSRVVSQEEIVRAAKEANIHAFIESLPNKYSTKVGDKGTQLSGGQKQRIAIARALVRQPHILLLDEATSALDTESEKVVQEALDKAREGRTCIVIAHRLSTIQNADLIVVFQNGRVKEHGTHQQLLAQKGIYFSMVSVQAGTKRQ
Chain of ATP-dependent translocase ABCB1 (P08183 whole entry): as above

SMILES	IC50 [1]	Emax at 2 h (ABCG2 [2])	GI50 at 72 h [3]	GI50 at 72 h [4]	TI [5]	EC50 ([6]; read-out: EC50)	Emax (ABCG2 [7])	IC50 [8]	inhibition at 1 h, 10 µM (ABCB1)	EC50 [6]	Activity (MDCK-II)
Cc1cc(Nc2cccc(C#N)c2)nc(-c2ccncc2)n1	132 nM	80 to 110%	6920 nM	9330 nM	52.4	22 nM	133%				
N#Cc1cccc(Nc2nc(-c3ccccn3)nc3ccccc23)c1	507 nM	80 to 110%				1530 nM	115%				
COc1ccc(Nc2nc(-c3ccncc3)nc3ccccc23)cc1C(F)(F)F	146 nM	80 to 110%	2880 nM	2460 nM	19.7			2780 nM	> 25%		
Cc1cc(Nc2cccc(C#N)c2)nc(-c2ccccc2)n1	122 nM	80 to 110%				2080 nM	134%				
Oc1cccc(Nc2nc(-c3ccncc3)nc3ccccc23)c1	1070 nM	80 to 110%	9220 nM	12400 nM	8.62						
O=[N+]([O-])c1cccc(Nc2nc(-c3ccncc3)nc3ccccc23)c1	117 nM	80 to 110%				4 nM	185%				
COc1ccc(Nc2cc(C)nc(-c3ccncc3)n2)cc1	874 nM	80 to 110%				85 nM	146%				
N#Cc1ccc(Nc2nc(-c3ccccc3)nc3ccccc23)cc1	71.4 nM	80 to 110%									
COc1ccc(Nc2nc(-c3ccccn3)nc3ccccc23)cc1OC	1060 nM	80 to 110%				79 nM	152%	6300 nM	> 25%		
O=[N+]([O-])c1cc(Nc2nc(-c3ccccc3)nc3ccccc23)ccc1O	81.1 nM	80 to 110%			647	20 nM	135%				
OCc1cccc(Nc2nc(-c3cccnc3)nc3ccccc23)c1	810 nM	80 to 110%									
Cc1cc(Nc2ccc(C#N)cc2)nc(-c2ccccc2)n1	128 nM	80 to 110%	17800 nM	28400 nM	139	2460 nM	140%				
O=[N+]([O-])c1cccc(Nc2nc(-c3ccccn3)nc3ccccc23)c1	376 nM	80 to 110%				676 nM	119%				
CN(C)c1cccc(Nc2nc(-c3cccnc3)nc3ccccc23)c1	1200 nM	80 to 110%	10000 nM	14100 nM	8.33						
Fc1cccc(Nc2nc(-c3ccccc3)nc3ccccc23)c1	363 nM	80 to 110%	18000 nM		49.6	131 nM	142%				
Cc1cc(Nc2ccccc2)nc(-c2ccccc2)n1	648 nM	80 to 110%	107000 nM	136000 nM	165		100%			Not Active	
O=S(=O)(F)c1cccc(Nc2nc(-c3ccncc3)nc3ccccc23)c1	1380 nM	80 to 110%									
COc1cccc(Nc2nc(-c3cccnc3)nc3ccccc23)c1	1020 nM	80 to 110%				50 nM	137%	4780 nM	> 25%		
O=[N+]([O-])c1cccc(Nc2nc(-c3cccnc3)nc3ccccc23)c1	105 nM	80 to 110%	70800 nM	64600 nM	615	21 nM	154%				

SMILES	IC50 [1]	Emax at 2 h (ABCG2 [2])	GI50 at 72 h [3]	GI50 at 72 h [4]	TI [5]	EC50 ([6]; read-out: EC50)	Emax (ABCG2 [7])	IC50 [8]	inhibition at 1 h, 10 µM (ABCB1)	EC50 [6]	Activity (MDCK-II)
COc1ccc(Nc2nc(-c3cccnc3)nc3ccccc23)cc1OC	753 nM	80 to 110%						3110 nM	> 25%		
COc1cccc(Nc2cc(C)nc(-c3ccncc3)n2)c1	271 nM	80 to 110%				82 nM	144%				
N#Cc1cccc(Nc2nc(-c3ccncc3)nc3ccccc23)c1	134 nM	80 to 110%	88100 nM	112000 nM	657	16 nM	178%				Non-Toxic
N#Cc1ccc(Nc2nc(-c3cccnc3)nc3ccccc23)cc1	166 nM	80 to 110%	79400 nM	104000 nM	241	4 nM	137%				
COC(=O)c1cccc(Nc2nc(-c3ccncc3)nc3ccccc23)c1	405 nM	80 to 110%						6370 nM	> 25%		
Fc1cccc(Nc2nc(-c3cccnc3)nc3ccccc23)c1	156 nM	80 to 110%	46800 nM	100000 nM	300	58 nM	140%				
COc1cccc(Nc2nc(-c3ccccn3)nc3ccccc23)c1	1630 nM	80 to 110%						12700 nM	> 25%		
COC(=O)c1cccc(Nc2nc(-c3cccnc3)nc3ccccc23)c1	362 nM	80 to 110%									
Oc1ccc(Nc2nc(-c3ccncc3)nc3ccccc23)cc1	4260 nM	80 to 110%	55000 nM	120000 nM	12.9						
COc1ccc(Nc2nc(-c3ccncc3)nc3ccccc23)cc1OC	545 nM	80 to 110%				10 nM	150%	2080 nM	> 25%		
O=C(O)c1ccc(Nc2nc(-c3ccncc3)nc3ccccc23)cc1	9640 nM	80 to 110%						3670 nM	> 25%		
c1ccc(Nc2nc(-c3ccccc3)nc3ccccc23)cc1	882 nM	80 to 110%	26600 nM	26000 nM	30.1						
O=[N+]([O-])c1cc(Nc2nc(-c3cccnc3)nc3ccccc23)ccc1O	245 nM	80 to 110%				7 nM	151%				
O=C(O)c1cccc(Nc2nc(-c3ccncc3)nc3ccccc23)c1	60000 nM	80 to 110%									
OCc1cccc(Nc2nc(-c3ccncc3)nc3ccccc23)c1	921 nM	80 to 110%									
CC(C)(C)OC(=O)c1cccc(Nc2nc(-c3ccncc3)nc3ccccc23)c1	299 nM	80 to 110%				1540 nM	40%	334 nM	> 25%		
N#Cc1cccc(Nc2nc(-c3ccccc3)nc3ccccc23)c1			10400 nM	14200 nM	146	15 nM	145%				
Oc1ccc(Nc2nc(-c3ccccc3)nc3ccccc23)cc1	211 nM	80 to 110%	14600 nM	22600 nM	69.2						

Reference: ChEMBL document CHEMBL4014315 (J Med Chem, 2017)
